The target in test [1] is T1, Phosphatidylinositol 4,5-bisphosphate 3-kinase catalytic subunit alpha isoform (Homo sapiens, UniProt P42336). Briefly: Inhibition of PI3K-alpha kinase (unknown origin) using ULight-4E-BP1 as substrate at 10 uM after 60 mins by luminescence assay. The conditions noted are these: in the assay text read “L-alpha-phosphatidylinositol” for “ULight-4E-BP1”. Summed up:
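Kinase-Glo luminescent assay with 10 nM PI3Kα protein and lipid substrate prepared in 3% octyl-glucoside. The reaction was started by adding ATP in reaction buffer and ran 60 min. It was stopped with Kinase-Glo buffer, then luminescence was read.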

In test [2] the target is T2, Serine/threonine-protein kinase mTOR (Homo sapiens, UniProt P42345). Nature of the test: Inhibition of mTOR kinase (unknown origin) using ULight-4E-BP1 as substrate after 1 hr by TR-FRET assay.
Test [3] in a line: Cytotoxicity against human PC3 cells after 72 hrs by MTT assay. Type of test: functional, cell-based. The conditions noted are these: PC-3, 72 h. Put shortly:
(§1)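 MTT assay on H460 and PC-3 cells grown in MEM with 10% FBS. MTT was added at […] and incubated with the cells for 4 h at 37 °C. Formazan was dissolved in DMSO and absorbance read at 492 nm against a 630 nm reference. Each compound was tested three times per cell line; IC50 values are averages of two determinations.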

The target of test [4] is T1, Phosphatidylinositol 4,5-bisphosphate 3-kinase catalytic subunit alpha isoform. Nature of the test: Inhibition of PI3K-alpha kinase (unknown origin) using L-alpha-phosphatidylinositol as substrate after 60 mins by luminescence assay.
Test [5] in a line: Cytotoxicity against human H460 cells after 72 hrs by MTT assay. Type of test: functional, cell-based. The conditions noted are these: NCI-H460, 72 h. Summed up:
as §1

For test [6], the target named is T2, Serine/threonine-protein kinase mTOR. Nature of the test: Ratio of (E)-4-((2-(4,6-dimorpholino-1,3,5-triazin-2-yl)hydrazono)methyl)-2,6-dimethoxyphenol IC50 to compound IC50 for mTOR kinase (unknown origin).
Test [7] concerns the target T1, Phosphatidylinositol 4,5-bisphosphate 3-kinase catalytic subunit alpha isoform. Briefly: Ratio of (E)-4-((2-(4,6-dimorpholino-1,3,5-triazin-2-yl)hydrazono)methyl)-2,6-dimethoxyphenol IC50 to compound IC50 for PI3K-alpha kinase (unknown origin).
A short description of test [8]: Ratio of (E)-4-((2-(4,6-dimorpholino-1,3,5-triazin-2-yl)hydrazono)methyl)-2,6-dimethoxyphenol IC50 to compound IC50 for human H460 cells. Type of test: functional.
For another test, the system named is PC-3. Nature of the test: Ratio of (E)-4-((2-(4,6-dimorpholino-1,3,5-triazin-2-yl)hydrazono)methyl)-2,6-dimethoxyphenol IC50 to compound IC50 for human PC3 cells. Type of test: functional.

T1 sequence (P42336 whole entry, canonical isoform): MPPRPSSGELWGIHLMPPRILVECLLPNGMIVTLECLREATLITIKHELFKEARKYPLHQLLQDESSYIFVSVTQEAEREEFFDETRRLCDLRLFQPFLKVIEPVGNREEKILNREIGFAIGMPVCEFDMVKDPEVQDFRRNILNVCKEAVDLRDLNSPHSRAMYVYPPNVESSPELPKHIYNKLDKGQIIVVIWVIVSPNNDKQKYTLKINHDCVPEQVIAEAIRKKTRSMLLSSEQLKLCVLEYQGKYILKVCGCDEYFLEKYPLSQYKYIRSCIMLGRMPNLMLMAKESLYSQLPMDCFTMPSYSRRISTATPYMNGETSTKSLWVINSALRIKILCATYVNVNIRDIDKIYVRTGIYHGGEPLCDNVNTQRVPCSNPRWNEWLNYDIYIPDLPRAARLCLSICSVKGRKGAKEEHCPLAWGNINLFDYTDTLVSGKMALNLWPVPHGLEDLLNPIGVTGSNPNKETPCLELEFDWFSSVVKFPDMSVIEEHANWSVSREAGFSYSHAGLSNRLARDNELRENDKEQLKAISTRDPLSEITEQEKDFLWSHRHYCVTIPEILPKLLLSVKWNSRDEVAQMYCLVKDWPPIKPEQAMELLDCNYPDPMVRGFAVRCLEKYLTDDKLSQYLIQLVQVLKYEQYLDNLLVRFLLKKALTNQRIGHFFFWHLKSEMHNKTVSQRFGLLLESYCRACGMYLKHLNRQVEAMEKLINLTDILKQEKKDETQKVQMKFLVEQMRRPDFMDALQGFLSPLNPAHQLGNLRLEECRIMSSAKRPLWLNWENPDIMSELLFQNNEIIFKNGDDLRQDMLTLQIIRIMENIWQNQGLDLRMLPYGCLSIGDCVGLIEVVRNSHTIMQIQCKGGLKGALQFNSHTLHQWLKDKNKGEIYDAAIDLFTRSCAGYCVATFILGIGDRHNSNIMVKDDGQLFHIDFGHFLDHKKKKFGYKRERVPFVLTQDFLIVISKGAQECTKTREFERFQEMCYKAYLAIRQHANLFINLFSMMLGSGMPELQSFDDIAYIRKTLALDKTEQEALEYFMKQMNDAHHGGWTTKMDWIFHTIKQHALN

Take `O=C(O)c1ccc2occ(/C=N/Nc3nc(N4CCOCC4)c4sccc4n3)c(=O)c2c1`: the inhibition in test [1] was determined as 95%. The IC50 in test [2] amounted to 3310 nM; in test [3] it was 6260 nM; in test [4] it was 1810 nM.
In test [4], `COc1cc(/C=N/Nc2nc(N3CCOCC3)nc(N3CCOCC3)n2)cc(OC)c1O` came in with an IC50 of more than 10000 nM.
Turning to `O=c1c(/C=N/Nc2nc(N3CCOCC3)c3ccsc3n2)coc2ccc([N+](=O)[O-])cc12`, the inhibition in [1] turned out to be 91.2%. Moreover, the half-inhibitory concentration (IC50) in test [2] worked out at 920 nM; in [5], 3240 nM; in test [3], 1420 nM; in test [4] it was 1530 nM.
`N#Cc1cccc(Cn2cc(/C=N/Nc3nc(N4CCOCC4)nc(N4CCOCC4)n3)c3ccccc32)c1` gave an IC50 in [2] of 16600 nM. In other words, the double-digit micromolar range.
Consider `O=C(O)c1ccc2occ(/C=N/Nc3nc(N4CCOCC4)c4ccsc4n3)c(=O)c2c1`, for which the inhibition in test [1] stood at 90.6%. Moreover, the IC50 turned out to be 160 nM in test [2], 1200 nM in [5], 850 nM in test [3] and 2350 nM in [4]. For the same compound, the Ratio IC50 was 8.6 in test [6], more than 5 in test [7], 7.9 in [8] and 19.1 in the test with PC-3.
`Fc1cccc(Cn2cc(/C=N/Nc3nc(N4CCOCC4)c4sccc4n3)c3ccccc32)c1` had an IC50 in test [2] of more than 30000 nM.
Take `O=c1c(/C=N/Nc2nc(N3CCOCC3)c3sccc3n2)coc2ccc([N+](=O)[O-])cc12`: the inhibition in test [1] came out at 58.8%. For the same compound, the IC50 in test [2] was 4620 nM; in test [3] it was 6900 nM; in test [4], more than 10000 nM.

These data come from ChEMBL document CHEMBL3407441, “Design, synthesis and docking studies of novel thienopyrimidine derivatives bearing chromone moiety as mTOR/PI3Kα inhibitors” (Eur J Med Chem, 2015).
